Experimental data pooled from the literature.
pEC50, pIC50: −log10 of the molar value.
Read-out: cell growth or viability

| SMILES | cell line | technique | tested at | time | endpoint | result |
| --- | --- | --- | --- | --- | --- | --- |
| N.N.[Cl][Pt][Cl] | A-375 | SRB |  |  | pEC50 | 5.92 |
| O=C(O)CCn1cc(C(=O)c2ccc(F)cc2)c2cc(-c3ccc(N4CCNCC4)nc3)cnc21 | MRC5 | MTT | 10 µM | 48 h | viability | 77.7% |
| CO[C@]1([C@@H]2CSC(=O)N2CCCO)C[C@H]2C[C@@H](CC[C@H](C)/C=C\C=C\CC/C(C)=C\C(=O)O2)O1 | MDA-MB-231 | MTT |  | 72 h | pIC50 | < 4.30 |
| COc1ccc(C(=O)c2c[nH]c3ncc(-c4ccc(N5CCNCC5)nc4)cc23)cc1 | MRC5 | MTT | 10 µM | 48 h | viability | 99.2% |
| CCCS(=O)(=O)Nc1ccc(F)c(C(=O)c2c[nH]c3ncc(Cl)cc23)c1F | A-375 |  |  |  | pEC50 | 7.52 |
| O=C(c1cccc(F)c1)c1c[nH]c2ncc(-c3ccc(N4CCNCC4)nc3)cc12 | MRC5 | MTT | 10 µM | 48 h | viability | 66.2% |
| CCN1C(=O)SCC1C1(OC)CC2CC(CCC(C)C=CC=CCCC(C)=CC(=O)O2)O1 (stereo not shown) | MDA-MB-231 | MTT |  | 72 h | pIC50 | < 4.30 |
| O=C(c1ccc(F)cc1)c1c[nH]c2ncc(-c3ccc(N4CCOCC4)nc3)cc12 | MRC5 | MTT | 10 µM | 48 h | viability | 68.1% |
| C/C1=C/C(=O)O[C@@H]2C[C@@H](CC[C@H](C)/C=C\C=C\CC1)O[C@@](O)([C@@H]1CSC(=O)N1Cc1ccccc1)C2 | MDA-MB-231 | MTT |  | 72 h | pIC50 | 5.57 |
| N.N.[Cl][Pt][Cl] | BEL-7404 | MTT |  | 48 h | pIC50 | 4.88 |
| COc1cccc2c1C(=O)c1c(O)c3c(c(O)c1C2=O)C[C@@](O)(C(=O)CO)C[C@@H]3O[C@H]1C[C@H](N)[C@H](O)[C@H](C)O1 | LLC-PK11 |  |  | 48 h | IC50 | 0.9 µg/mL |
| CCN1C(=O)SC[C@H]1[C@@]1(O)C[C@H]2C[C@@H](CC[C@H](C)/C=C\C=C\CC/C(C)=C\C(=O)O2)O1 | MDA-MB-231 | MTT |  | 72 h | pIC50 | 5.14 |
| N.N.[Cl][Pt][Cl] | MDA-MB-231 | MTT |  | 72 h | GI50 | 4.18 µM |
